According to ChEMBL document CHEMBL5058577, “EUbOPEN Chemogenomics Library 2 (Multiplex)” (2022):

System: Fibroblast
Experiment: Multiplex assay against human fibroblast
Format: toxicity, cell-based
How it was run: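 On a CQ1 microscope at 37°C and 5% CO2, live cells were imaged after compound addition. They had been stained at seeding with Hoechst33342, BioTracker Green Microtubule Cytoskeleton Dye, MitoTracker Red and Annexin V Alexa Fluor 680. CellPathfinder machine-learning gating assigned cells to Hoechst high-intensity objects or normal cells, normal cells to healthy, pyknosed or fragmented nuclei, and pyknosed cells to mitotic or apoptotic. Tubulin, mitochondrial-mass and membrane-permeability phenotypes are per cents of healthy-nucleus cells.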

[1] = 12 h, 1 µM, compound concentration 1 uM, replicate 1
[2] = 12 h, 1 µM, compound concentration 1 uM, replicate 2
[3] = 12 h, 10 µM, compound concentration 10 uM, replicate 1
[4] = 12 h, 10 µM, compound concentration 10 uM, replicate 2
[5] = 24 h, 1 µM, compound concentration 1 uM, replicate 1
[6] = 24 h, 1 µM, compound concentration 1 uM, replicate 2
[7] = 24 h, 10 µM, compound concentration 10 uM, replicate 1
[8] = 24 h, 10 µM, compound concentration 10 uM, replicate 2
[9] = 48 h, 1 µM, compound concentration 1 uM, replicate 1
[10] = 48 h, 1 µM, compound concentration 1 uM, replicate 2
[11] = 48 h, 10 µM, compound concentration 10 uM, replicate 1
[12] = 48 h, 10 µM, compound concentration 10 uM, replicate 2

## CCCn1c(=O)c2[nH]c(C3CCCC3)nc2n(CCC)c1=O [1,3-DIPROPYL-8-CYCLOPENTYLXANTHINE [DPCPX]]
[1]
  Population Apoptotic (%): 38%
  Population Fragmented Nuclei (%): 10%
  Population Healthy Nuclei (%): 73%
  Population Hoechst High Intensity Objects (%): 3%
  Population Membrane Permeable-Phenotype (%): 0%
  Population Mitochondria Different-Phenotype (%): 1%
  Population Mitotic Cells (%): 61%
  Population Normal (%): 96%
  Population Pyknosed Nuclei (%): 15%
  Population Tubulin-Different-Phenotype (%): 29%
  Total Cell Count: 175
[2]
  Population Apoptotic (%): 30%
  Population Fragmented Nuclei (%): 25%
  Population Healthy Nuclei (%): 46%
  Population Membrane Permeable-Phenotype (%): 1%
  Population Mitochondria Different-Phenotype (%): 10%
  Population Mitotic Cells (%): 69%
  Population Pyknosed Nuclei (%): 28%
  Population Tubulin-Different-Phenotype (%): 50%
  Total Cell Count: 156
[3]
  Population Apoptotic (%): 58%
  Population Fragmented Nuclei (%): 18%
  Population Healthy Nuclei (%): 65%
  Population Hoechst High Intensity Objects (%): 3%
  Population Membrane Permeable-Phenotype (%): 0%
  Population Mitochondria Different-Phenotype (%): 10%
  Population Mitotic Cells (%): 41%
  Population Normal (%): 96%
  Population Pyknosed Nuclei (%): 17%
  Population Tubulin-Different-Phenotype (%): 47%
  Total Cell Count: 104
[4]
  Population Apoptotic (%): 25%
  Population Fragmented Nuclei (%): 32%
  Population Healthy Nuclei (%): 47%
  Population Hoechst High Intensity Objects (%): 6%
  Population Membrane Permeable-Phenotype (%): 12%
  Population Mitochondria Different-Phenotype (%): 3%
  Population Mitotic Cells (%): 75%
  Population Normal (%): 93%
  Population Pyknosed Nuclei (%): 20%
  Population Tubulin-Different-Phenotype (%): 59%
  Total Cell Count: 129
[5]
  Population Apoptotic (%): 50%
  Population Fragmented Nuclei (%): 13%
  Population Healthy Nuclei (%): 77%
  Population Hoechst High Intensity Objects (%): 2%
  Population Membrane Permeable-Phenotype (%): 0%
  Population Mitochondria Different-Phenotype (%): 2%
  Population Mitotic Cells (%): 50%
  Population Normal (%): 97%
  Population Pyknosed Nuclei (%): 9%
  Population Tubulin-Different-Phenotype (%): 30%
  Total Cell Count: 177
[6]
  Population Apoptotic (%): 75%
  Population Fragmented Nuclei (%): 30%
  Population Healthy Nuclei (%): 48%
  Population Hoechst High Intensity Objects (%): 3%
  Population Membrane Permeable-Phenotype (%): 4%
  Population Mitochondria Different-Phenotype (%): 12%
  Population Mitotic Cells (%): 24%
  Population Normal (%): 96%
  Population Pyknosed Nuclei (%): 21%
  Population Tubulin-Different-Phenotype (%): 54%
  Total Cell Count: 159
[7]
  Population Apoptotic (%): 63%
  Population Fragmented Nuclei (%): 17%
  Population Healthy Nuclei (%): 61%
  Population Hoechst High Intensity Objects (%): 3%
  Population Membrane Permeable-Phenotype (%): 6%
  Population Mitochondria Different-Phenotype (%): 9%
  Population Mitotic Cells (%): 36%
  Population Normal (%): 96%
  Population Pyknosed Nuclei (%): 22%
  Population Tubulin-Different-Phenotype (%): 49%
  Total Cell Count: 104
[8]
  Population Apoptotic (%): 20%
  Population Fragmented Nuclei (%): 35%
  Population Healthy Nuclei (%): 40%
  Population Hoechst High Intensity Objects (%): 6%
  Population Membrane Permeable-Phenotype (%): 8%
  Population Mitochondria Different-Phenotype (%): 4%
  Population Mitotic Cells (%): 79%
  Population Normal (%): 93%
  Population Pyknosed Nuclei (%): 24%
  Population Tubulin-Different-Phenotype (%): 63%
  Total Cell Count: 125
[9]
  Population Apoptotic (%): 72%
  Population Fragmented Nuclei (%): 16%
  Population Healthy Nuclei (%): 70%
  Population Hoechst High Intensity Objects (%): 2%
  Population Membrane Permeable-Phenotype (%): 0%
  Population Mitochondria Different-Phenotype (%): 1%
  Population Mitotic Cells (%): 27%
  Population Normal (%): 97%
  Population Pyknosed Nuclei (%): 12%
  Population Tubulin-Different-Phenotype (%): 35%
  Total Cell Count: 182
[10]
  Population Apoptotic (%): 47%
  Population Fragmented Nuclei (%): 39%
  Population Healthy Nuclei (%): 48%
  Population Hoechst High Intensity Objects (%): 7%
  Population Membrane Permeable-Phenotype (%): 5%
  Population Mitochondria Different-Phenotype (%): 12%
  Population Mitotic Cells (%): 52%
  Population Normal (%): 92%
  Population Tubulin-Different-Phenotype (%): 55%
  Total Cell Count: 170
[11]
  Population Apoptotic (%): 57%
  Population Fragmented Nuclei (%): 24%
  Population Healthy Nuclei (%): 55%
  Population Hoechst High Intensity Objects (%): 3%
  Population Membrane Permeable-Phenotype (%): 1%
  Population Mitochondria Different-Phenotype (%): 13%
  Population Mitotic Cells (%): 42%
  Population Normal (%): 96%
  Population Pyknosed Nuclei (%): 20%
  Population Tubulin-Different-Phenotype (%): 50%
  Total Cell Count: 98
[12]
  Population Apoptotic (%): 50%
  Population Fragmented Nuclei (%): 43%
  Population Healthy Nuclei (%): 45%
  Population Hoechst High Intensity Objects (%): 2%
  Population Membrane Permeable-Phenotype (%): 16%
  Population Mitochondria Different-Phenotype (%): 8%
  Population Mitotic Cells (%): 50%
  Population Normal (%): 97%
  Population Pyknosed Nuclei (%): 10%
  Population Tubulin-Different-Phenotype (%): 78%
  Total Cell Count: 136
